Measured values gathered from unrelated publications.
Protocols differ between the studies behind these lines.
Sample: Caco-2

| SMILES | setting | efflux ratio |
| --- | --- | --- |
| N#Cc1ccc(C[C@H](Nc2nnc(-c3ccc(F)cc3)o2)C(=O)N2CCc3ccccc32)cc1 | 100 µM, 2 h | 3.8 |
| CC(C)(N)COCC(=O)N1CCC[C@H](C(=O)NCc2nc(-c3ccc(C(F)(F)F)cc3)cs2)C1 | – | 240 |
| CCCCCCOC(=O)NC(=N)c1ccc(NCc2nc3cc(C(=O)N(CCC(=O)OCC)c4ccccn4)ccc3n2C)cc1 | 5 µM, 2 h | 510 |
| O=c1c(O[C@@H]2O[C@H](CO)[C@H](O)[C@H](O)[C@H]2O)c(-c2ccc(O)c(O)c2)oc2cc(O)cc(O)c12 | 200 µg/mL | 1.56 |
| CC[C@]1(O)C[C@@H]2CN(CCc3c([nH]c4ccccc34)[C@@](C(=O)OC)(c3cc4c(cc3OC)N(C)[C@H]3[C@@](O)(C(=O)OC)[C@H](OC(C)=O)[C@]5(CC)C=CCN6CC[C@]43[C@@H]65)C2)C1 | 10 µM, 2 h | 13.5 |
| Cc1ncc(Cl)cc1NCc1ccc(C(=O)N[C@@H](CC2CCCC2)C(=O)NC2CC2)s1 | 5 µM, 2 h, pH 7.4 | 41 |
| N[C@@H](COCC(=O)N1CCC[C@H](C(=O)NCc2nc(-c3ccc(C(F)(F)F)cc3)cs2)C1)c1ccccc1 | – | 11 |
| O=c1cc(-c2ccc(O)cc2)oc2c([C@@H]3O[C@H](CO)[C@@H](O)[C@H](O)[C@H]3O)c(O)cc(O)c12 | 200 µg/mL | 1.28 |
| N#Cc1ccc(C[C@H](Nc2nnc(-c3ccc(F)cc3)s2)C(=O)N2CCc3ccccc32)cc1 | 100 µM, 2 h | > 20 |
| O=C(NCc1nc(-c2ccc(C(F)(F)F)cc2)cs1)[C@H]1CCCN(C(=O)CO[C@H]2CCCNC2)C1 | – | 160 |
| O=C(Nc1ccc(OC(F)(F)F)cc1)N[C@H]1CC[C@H](Oc2ccc(C(=O)O)cc2)CC1 | – | 0.98 |
| O=C(NCc1nc(-c2ccc(C(F)(F)F)cc2)cs1)[C@H]1CCCN(C(=O)COCCN2CCCC2)C1 | – | 46 |
| C[C@H]1O[C@@H](O[C@H]2[C@@H](O)C[C@H](O[C@H]3[C@@H](O)C[C@H](O[C@H]4CC[C@@]5(C)[C@H](CC[C@@H]6[C@@H]5C[C@@H](O)[C@]5(C)[C@@H](C7=CC(=O)OC7)CC[C@]65O)C4)O[C@@H]3C)O[C@@H]2C)C[C@H](O)[C@@H]1O | 10 µM, 2 h | 28.3 |
